Assay results published in ChEMBL document CHEMBL3804788, “The design of 8-hydroxyquinoline tetracyclic lactams as HIV-1 integrase strand transfer inhibitors” (Eur J Med Chem, 2016).
≈ marks a conversion by molar mass, not a printed value.

Experiments:
[1] = system: Human immunodeficiency virus type 1 integrase (Human immunodeficiency virus 1), Q7ZJM1 [Q148K]; assay: (§1) Inhibition of pseudotype HIV1 integrase Q148K mutant strand transfer activity in HIV1 infected human CIP4 cells assessed as ratio of IC50 for pseudotype HIV1 integrase Q148K mutant strand transfer activity to IC50 for pseudotype HIV1 integrase strand transfer activity after 2 days by luciferase reporter gene assay; type: cell-based
[2] = system: Human immunodeficiency virus type 1 integrase (Human immunodeficiency virus 1), Q7ZJM1 [G140S,Q148H]; assay: as §1, with “G140S/Q148H double” for “Q148K”; type: cell-based
[3] = Cytotoxicity against human CIP4 cells; type: cell-based
[4] = Oral bioavailability in beagle dog after 24 hrs by LC-MS/MS analysis; type: ADME, organism-based, Canis lupus familiaris; conditions: in vivo
[5] = Half life in iv or po dosed beagle dog by LC-MS/MS analysis; type: ADME, organism-based, Canis lupus familiaris; conditions: in vivo
[6] = Half life in Sprague-Dawley rat at 1 mg/kg, iv or 5 mg/kg, po by LC-MS/MS analysis; type: ADME, organism-based; conditions: in vivo
[7] = Intrinsic aqueous solubility of compound by chemiluminescent nitrogen detection method; type: physicochemical; conditions: buffer
[8] = Oral bioavailability in Sprague-Dawley rat at 5 mg/kg after 24 hrs by LC-MS/MS analysis; type: ADME, organism-based; conditions: in vivo
[9] = Apparent permeability of compound; type: physicochemical; conditions: not told
[10] = Total clearance in Sprague-Dawley rat at 1 mg/kg, iv or 5 mg/kg, po after 24 hrs by LC-MS/MS analysis; type: ADME, organism-based; conditions: in vivo
Canis familiaris = assay: Total clearance in iv or po dosed beagle dog after 24 hrs by LC-MS/MS analysis relative to hepatic blood flow; type: ADME, organism-based, Canis lupus familiaris, Liver; conditions: in vivo
[11] = Total clearance in iv or po dosed beagle dog after 24 hrs by LC-MS/MS analysis; type: ADME, organism-based, Canis lupus familiaris; conditions: in vivo
Rattus norvegicus = assay: Total clearance in Sprague-Dawley rat at 1 mg/kg, iv or 5 mg/kg, po after 24 hrs by LC-MS/MS analysis relative to hepatic blood flow; type: ADME, organism-based, Liver; conditions: in vivo
[12] = target: Human immunodeficiency virus type 1 integrase (Human immunodeficiency virus 1) (UniProt Q7ZJM1); assay: Ratio of IC50 for pseudotype HIV1 integrase strand transfer activity in presence of 40% human serum albumin to IC50 for pseudotype HIV1 integrase strand transfer activity
How it was run: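 Single-round assay with a self-inactivating pseudotyped HIV (PHIV) lentiviral luciferase vector. CIP4 cells (2 × 10^4/well) were infected with enough PHIV to give about 50,000 relative light units. Cells were incubated 2 days with compound at varying concentrations, with or without 40% human serum albumin. Infection was read as luciferase luminescence (Steady-Glo). Serum shift is the IC50 with albumin divided by the IC50 without.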

Row | Compound | Ratio IC50 [1] | Ratio IC50 [2] | CC50 [3] | further results
1 | NC(=O)c1c2c(c(O)c3ncc(Cc4cccc(Cl)c4F)cc13)C(=O)N1CCCC[C@@H]21 | 0.1 | 3.7 | 5.18 µM | –
2 | N#Cc1c2c(c(O)c3ncc(Cc4cccc(Cl)c4F)cc13)C(=O)N1CCC[C@@H]21 | 31 | 131 | 1.83 µM | –
3 | NC(=O)c1c2c(c(O)c3ncc(Cc4cccc(Cl)c4F)cc13)C(=O)N1CCCC[C@H]21 | 1.4 | 2.8 | 24.4 µM | bioavailability [4]: 14%; half-life [5]: 11.8 h; half-life [6]: 7.2 h; solubility [7]: 25 µM (≈ 11 µg/mL); bioavailability [8]: 2%; Papp [9]: 6 ×10⁻⁶ cm/s; clearance [10]: 1.4 mL/min/kg; CL (Canis familiaris): 5%; clearance [11]: 2.8 mL/min/kg; CL (Rattus norvegicus): 2%
4 | N#Cc1c2c(c(O)c3ncc(Cc4cccc(Cl)c4F)cc13)C(=O)N1CCC[C@@H]1C2 | 0.8 | 1.5 | 12.8 µM | –
5 | N#Cc1c2c(c(O)c3ncc(Cc4cccc(Cl)c4F)cc13)C(=O)N1CCC[C@H]21 | 216 | 456 | 7.27 µM | –
6 | N#Cc1c2c(c(O)c3ncc(Cc4cccc(Cl)c4F)cc13)C(=O)N1CCCC[C@@H]21 | 17 | 93 | 3.36 µM | –
7 | N#Cc1c2c(c(O)c3ncc(Cc4cccc(Cl)c4F)cc13)C(=O)N1CCCN1C2 | 1.3 | 8 | – | Ratio IC50 [12]: 188
8 | N#Cc1c2c(c(O)c3ncc(Cc4cccc(Cl)c4F)cc13)C(=O)N1CCC[C@H]1C2 | 1.4 | 2.8 | 50 µM | –
9 | O=C1c2c(cc3cc(Cc4cccc(Cl)c4F)cnc3c2O)CN2CCCN12 | 0.4 | 2.3 | – | Ratio IC50 [12]: 9
10 | Cn1c(=O)c(C(=O)NCCO)c(O)c2ncc(Cc3ccc(F)cc3)cc21 | 40 | – | – | –
11 | NC(=O)c1c2c(c(O)c3ncc(Cc4cccc(Cl)c4F)cc13)C(=O)N1CCC[C@@H]1C2 | 0.6 | 0.4 | 21.1 µM | –
12 | O=C(NCc1ccc(F)cc1)c1cn2c(c(O)c1=O)C(=O)N1CCCO[C@H]1C2 | 2.4 | – | – | –
13 | N#Cc1c2c(c(O)c3ncc(Cc4cccc(Cl)c4F)cc13)C(=O)N1CCCC[C@H]21 | 8.8 | 17 | 7.05 µM | –
14 | NC(=O)c1c2c(c(O)c3ncc(Cc4cccc(Cl)c4F)cc13)C(=O)N1CCC[C@H]1C2 | 0.6 | 2.6 | 36.8 µM | –
